Here are results for two molecules from ChEMBL document CHEMBL4052613, “Structure-activity relationship studies of 1,7-diheteroarylhepta-1,4,6-trien-3-ones with two different terminal rings in prostate epithelial cell models” (Eur J Med Chem, 2017).

For assay [1], the system named is PC-3. Description: Induction of apoptosis in human PC3 cells assessed as viable cells at 20 uM after 16 hrs by F2N12S orange and SYTOX green double staining based flow cytometry (reference value: 95%). It counts as functional. Conditions: PC-3, 16 h, read-out: Activity. For orientation: In flow cytometry, cells or beads pass a laser one at a time.
For assay [2], the system named is PC-3. Nature of the assay: Induction of apoptosis in human PC3 cells assessed as viable cells at 30 uM after 16 hrs by F2N12S orange and SYTOX green double staining based flow cytometry (reference value: 95%). Format: functional. To be noted: PC-3, 16 h, read-out: Activity.
For assay [3], the system named is PC-3. Nature of the assay: Induction of apoptosis in human PC3 cells assessed as necrotic cells at 30 uM after 16 hrs by F2N12S orange and SYTOX green double staining based flow cytometry (reference value: 2 to 3%). It counts as functional.
Assay [4] relates to PC-3. Description: Induction of apoptosis in human PC3 cells assessed as necrotic cells at 5 uM after 16 hrs by F2N12S orange and SYTOX green double staining based flow cytometry (reference value: 2 to 3%). Format: functional.
For assay [5], the system named is PC-3. Nature of the assay: Induction of apoptosis in human PC3 cells assessed as apoptotic cells at 10 uM after 16 hrs by F2N12S orange and SYTOX green double staining based flow cytometry (reference value: 2 to 3%). It counts as functional.
Assay [6] has as its system PC-3. Description: Induction of apoptosis in human PC3 cells assessed as viable cells at 40 uM after 16 hrs by F2N12S orange and SYTOX green double staining based flow cytometry (reference value: 95%). Conditions: PC-3, 16 h, read-out: Activity. It counts as functional.
For assay [7], the system named is PC-3. Nature of the assay: Induction of apoptosis in human PC3 cells assessed as apoptotic cells at 5 uM after 16 hrs by F2N12S orange and SYTOX green double staining based flow cytometry (reference value: 2 to 3%). Format: functional.
Assay [8] has as its system PC-3. Nature of the assay: Induction of apoptosis in human PC3 cells assessed as necrotic cells at 40 uM after 16 hrs by F2N12S orange and SYTOX green double staining based flow cytometry (reference value: 2 to 3%). Format: functional.
Assay [9] concerns PC-3. Description: Induction of apoptosis in human PC3 cells assessed as viable cells at 10 uM after 16 hrs by F2N12S orange and SYTOX green double staining based flow cytometry (reference value: 95%). It counts as functional. Conditions: PC-3, 16 h, read-out: Activity.
For assay [10], the system named is PC-3. Description: Induction of apoptosis in human PC3 cells assessed as apoptotic cells at 20 uM after 16 hrs by F2N12S orange and SYTOX green double staining based flow cytometry (reference value: 2 to 3%). Format: functional.
For assay [11], the system named is PC-3. Description: Induction of apoptosis in human PC3 cells assessed as viable cells at 5 uM after 16 hrs by F2N12S orange and SYTOX green double staining based flow cytometry (reference value: 95%). Conditions: PC-3, 16 h, read-out: Activity. It counts as functional.
Assay [12] has as its system PC-3. Description: Induction of apoptosis in human PC3 cells assessed as apoptotic cells at 30 uM after 16 hrs by F2N12S orange and SYTOX green double staining based flow cytometry (reference value: 2 to 3%). It counts as functional.
Assay [13] concerns PC-3. Nature of the assay: Induction of apoptosis in human PC3 cells assessed as necrotic cells at 20 uM after 16 hrs by F2N12S orange and SYTOX green double staining based flow cytometry (reference value: 2 to 3%). It counts as functional.
Assay [14] relates to PC-3. Description: Induction of apoptosis in human PC3 cells assessed as apoptotic cells at 40 uM after 16 hrs by F2N12S orange and SYTOX green double staining based flow cytometry (reference value: 2 to 3%). Format: functional.
Assay [15] concerns PC-3. Nature of the assay: Induction of apoptosis in human PC3 cells assessed as necrotic cells at 10 uM after 16 hrs by F2N12S orange and SYTOX green double staining based flow cytometry (reference value: 2 to 3%). It counts as functional.
Another assay deals with PWR-1E. Description: Antiproliferative activity against human PWR-1E cells after 3 days by WST-1 assay. To be noted: 72 h. Format: cell-based. The essentials: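 PWR-1E non-neoplastic prostate epithelial cells grown in keratinocyte serum-free medium with bovine pituitary extract and recombinant human EGF. WST-1 proliferation read-out after 3 days of exposure.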

`CN[C@@H]1C[C@H]2O[C@@](C)([C@@H]1OC)n1c3ccccc3c3c4c(c5c6ccccc6n2c5c31)C(=O)NC4` [STAUROSPORINE]: the viability at 20 µM with PC-3 [1] was found to be 68%. The viability at 30 µM with PC-3 [2] is 46%. Besides, the Activity is on record as 8% with PC-3 [3]; 4% with PC-3 [4]; 10% with PC-3 [5]; 9% in the assay with PC-3 [7]; 9% in the assay on PC-3 [8]; 24% with PC-3 [10]. Also, the Activity with PC-3 [12] was 47%; with PC-3 [13], 8%; in the assay with PC-3 [14], 60%; in the assay with PC-3 [15] it was 6%. Moreover, the viability at 40 µM in the assay on PC-3 [6] was determined as 31%. For the same molecule, in the assay with PC-3 [9], the viability at 10 µM stood at 84%. Besides, the viability at 5 µM with PC-3 [11] was 87%.
`COc1cc(/C=C/C(=O)CC(=O)/C=C/c2ccc(O)c(OC)c2)ccc1O` [CURCUMIN]: the IC50 (in general, the concentration needed to halve the response being measured) in the assay on PWR-1E was found to be 8.14 µM.
